Measurements from ChEMBL document CHEMBL1275477, “Discovery and characterization of QPT-1, the progenitor of a new class of bacterial topoisomerase inhibitors” (Antimicrob Agents Chemother, 2008).
pIC50: −log10 of the molar value. Converted amounts (≈) assume the structure as drawn.

Experiments:
Staphylococcus aureus [1] = assay: Antibacterial activity against Staphylococcus aureus RN4220 by broth microdilution method; type: functional
Outline: (§1)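 Broth microdilution MIC following National Committee for Clinical Laboratory Standards methods. Plasmid-borne GyrB in transformed S. aureus strains was overexpressed by adding 100 ng/ml doxycycline.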

Staphylococcus aureus [2] = assay: Antimicrobial activity against Staphylococcus aureus 286607-R1 by broth microdilution method; type: functional; outline: as §1
Staphylococcus aureus [3] = assay: Antimicrobial activity against Staphylococcus aureus 286607-R1 harboring wild type gyrB by broth microdilution method; type: functional; outline: as §1
Staphylococcus aureus [4] = assay: Antimicrobial activity against Staphylococcus aureus RN4220 expressing gyrB D437N mutant gene by broth microdilution method; type: functional; outline: as §1
Staphylococcus aureus [5] = assay: Antimicrobial activity against methicillin-resistant Staphylococcus aureus SUAR 1015-01 harboring gyrA S84L, parC S80F and parE S189R mutant gene by broth microdilution method; type: functional; outline: as §1
Staphylococcus aureus [6] = assay: Antimicrobial activity against Staphylococcus aureus MW2 harboring parC R400C mutant gene by broth microdilution method; type: functional; outline: as §1
Staphylococcus aureus [7] = assay: Antimicrobial activity against Staphylococcus aureus USA200 harboring […] S84L and parC R400C mutant gene by broth microdilution method; type: functional; outline: as §1
Staphylococcus aureus [8] = assay: Antibacterial activity against ciprofloxacin-resistant Staphylococcus aureus ATCC 29213 by broth microdilution method; type: functional; outline: as §1
Staphylococcus aureus [9] = assay: Antibacterial activity against quinoline pyrimidine trione-resistant Staphylococcus aureus ATCC 29213 by broth microdilution method; type: functional; outline: as §1
Staphylococcus aureus [10] = assay: Antibacterial activity against methicillin-susceptible Staphylococcus aureus by broth microdilution method; type: functional; outline: as §1
Staphylococcus aureus [11] = assay: Antibacterial activity against methicillin-resistant Staphylococcus aureus by broth microdilution method; type: functional; outline: as §1
Staphylococcus aureus [12] = assay: Antibacterial activity against ciprofloxacin-resistant Staphylococcus aureus by broth microdilution method; type: functional; outline: as §1
Streptococcus pneumoniae [13] = assay: Antibacterial activity against Streptococcus pneumoniae by broth microdilution method; type: functional; outline: as §1
Streptococcus pneumoniae [14] = assay: Antibacterial activity against ciprofloxacin-resistant Streptococcus pneumoniae by broth microdilution method; type: functional; outline: as §1
[15] = Inhibition of Escherichia coli DNA gyrase by gel electrophoresis
[16] = Inhibition of Escherichia coli DNA topoisomerase 4 by gel electrophoresis
Staphylococcus aureus [17] = assay: Antibacterial activity against methicillin-resistant Staphylococcus aureus UC9213 in orally dosed lethal systemic CF-1 mouse infection model; type: functional; details: UC9213, po
Outline: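 Lethal systemic infection in female CF-1 mice (20 g), infected intraperitoneally with enough bacteria to kill 90–100% of untreated mice. Thawed cultures were suspended in brain heart infusion broth with 4% (wt/vol) dried brewer's yeast. Drug given orally or subcutaneously at 1 and 5 h postinfection, at five or more dose levels, six mice per level. Survival followed for 1 week; ED50 by probit analysis.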

Compound: CN[C@@H]1[C@H](O[C@H]2[C@H](O[C@H]3[C@H](O)[C@@H](O)[C@H](N=C(N)N)[C@@H](O)[C@@H]3N=C(N)N)O[C@@H](C)[C@]2(O)C=O)O[C@@H](CO)[C@H](O)[C@H]1O [STREPTOMYCIN]
- MIC (Staphylococcus aureus [1]): 4 µg/mL (≈ 6.88 µM)
- MIC (Staphylococcus aureus [2]): 4 µg/mL (≈ 6.88 µM)
- MIC (Staphylococcus aureus [3]): 4 µg/mL (≈ 6.88 µM)
- MIC (Staphylococcus aureus [4]): 4 µg/mL (≈ 6.88 µM)

Compound: O=C(O)c1cn(C2CC2)c2cc(N3CCNCC3)c(F)cc2c1=O [CIPROFLOXACIN]
- MIC (Staphylococcus aureus [2]): 0.25 µg/mL (≈ 0.754 µM)
- MIC (Staphylococcus aureus [3]): 0.25 µg/mL (≈ 0.754 µM)
- MIC (Staphylococcus aureus [4]): 0.25 µg/mL (≈ 0.754 µM)
- MIC (Staphylococcus aureus [5]): 64 µg/mL (≈ 193 µM)
- MIC (Staphylococcus aureus [6]): 0.25 µg/mL (≈ 0.754 µM)
- MIC (Staphylococcus aureus [7]): 8 µg/mL (≈ 24.1 µM)
- MIC (Staphylococcus aureus [8]): 8 µg/mL (≈ 24.1 µM)
- MIC (Staphylococcus aureus [9]): 0.5 µg/mL (≈ 1.51 µM)
- MIC50 (Staphylococcus aureus [10]): 0.125 µg/mL (≈ 0.377 µM)
- MIC90 (Staphylococcus aureus [10]): 0.25 µg/mL (≈ 0.754 µM)
- MIC50 (Staphylococcus aureus [11]): 0.25 µg/mL (≈ 0.754 µM)
- MIC90 (Staphylococcus aureus [11]): 32 µg/mL (≈ 96.6 µM)
- MIC50 (Staphylococcus aureus [12]): 16 µg/mL (≈ 48.3 µM)
- MIC90 (Staphylococcus aureus [12]): > 64 µg/mL
- MIC50 (Streptococcus pneumoniae [13]): 1 µg/mL (≈ 3.02 µM)
- MIC90 (Streptococcus pneumoniae [13]): 2 µg/mL (≈ 6.04 µM)
- MIC50 (Streptococcus pneumoniae [14]): 32 µg/mL (≈ 96.6 µM)
- MIC90 (Streptococcus pneumoniae [14]): 64 µg/mL (≈ 193 µM)
- pIC50 [15]: 7.00
- pIC50 [16]: 6.00
- ED50 (Staphylococcus aureus [17]): 10 mg/kg

Compound: O=C(N[C@H](CO)[C@H](O)c1ccc([N+](=O)[O-])cc1)C(Cl)Cl [CHLORAMPHENICOL]
- MIC (Staphylococcus aureus [1]): 8 µg/mL (≈ 24.8 µM)
- MIC (Staphylococcus aureus [2]): 8 µg/mL (≈ 24.8 µM)
- MIC (Staphylococcus aureus [3]): 8 µg/mL (≈ 24.8 µM)
- MIC (Staphylococcus aureus [4]): 8 µg/mL (≈ 24.8 µM)

Compound: CCn1cc(C(=O)O)c(=O)c2cc(F)c(N3CCNCC3)cc21 [NORFLOXACIN]
- MIC (Staphylococcus aureus [1]): 0.5 µg/mL (≈ 1.57 µM)
- MIC (Staphylococcus aureus [2]): 2 µg/mL (≈ 6.26 µM)
- MIC (Staphylococcus aureus [3]): 0.5 µg/mL (≈ 1.57 µM)
- MIC (Staphylococcus aureus [4]): 0.5 µg/mL (≈ 1.57 µM)
